High-throughput results deposited in PubChem by several laboratories.
This is a sample that favours compounds with a hit; in the whole collection about 1.7% have one here.
CSN inh – blocks human CSN-mediated cullin deneddylation. 360,000 tested, 0.38% active. Purified CSN, SCF-Nedd8-OG deneddylation, fluorescence polarization. inhibition, % at 12.5 µM;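 active = pattern-corrected inhibition above about 35%, with an unprinted fluorescence ratio check between 0.5 and 1.5, limit read from the data, passing the limit was not always enough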;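 note: 0% = enzyme with substrate and 100% = substrate without enzyme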
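Test system: Human Csn5 produced in HEK293T cells | Compound: 12.5 µM single point | Times: 90 min, room temperature | Signal: Fluorescence polarization readout | Read-out basis: % inhibition of substrate cleavage by Csn5 | Controls: no-enzyme wells high, enzyme-with-substrate wells low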
TPT1 inh – blocks Candida albicans tRNA 2'-phosphotransferase; inhibition, % at 5 µM; recombinant caTPT1, FP RNA substrate dephosphorylation; AID 1962; 300,000 tested, 0.81% active;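 active = inhibition above the mean of all tested compounds plus 3 SD, set per screening campaign, cut at about 24% in these data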;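 note: plate controls were DMSO alone for no effect and ferristatin control at 100 nM for full effect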
IDE inh – inhibitors of human insulin-degrading enzyme in cells; 320,000 tested, 0.41% active; HEK cells, FAbetaB cleavage, fluorescence polarization; P14735; inhibition, % at 5.59 µM;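 active = percent inhibition above the average of all tested compounds plus 3 SD, set per screening campaign, cut at about 16% in these data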;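 note: IDE supplied by intact live HEK cells; FP after avidin binding of uncleaved biotin substrate so inhibition keeps polarization high; 0% = DMSO wells and 100% = 60 µM reference IDE inhibitor Ii1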
Rpn11 block – blocks the human proteasome subunit Rpn11. O00487. human 26S proteasome, Ub4-pepOG fluorescence polarization; 20S core pre-blocked with epoxomicin. inhibition, % at 20 µM. 360,000 tested, 0.59% active;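 active = inhibition at 20 µM, scaled to each plate's controls, above about 33%, limit read from the data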
IDE cell activ – IDE (human) activation, cell-based | activation, % at 5.96 µM | 340,000 tested, 0.073% active | HEK cells, FAbeta-B cleavage, fluorescence polarization; 0% vehicle, 100% cell-free pure enzyme wells;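 active = activation above the mean of all tested compounds plus 3 SD, set per screening campaign, cut at about 17% in these data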
HNF4A DNA FP – change in binding of human HNF4 alpha to DNA | activity change, % at 10 µM | 360,000 tested, 0.3% active | HNF4a-FITC DNA binding, fluorescence polarization, 1 h | P41235; in the data active = activity change above about 30%, passing the limit was not always enough
Rpn11 confirm – confirmation of human proteasome Rpn11 inhibitors | shares compounds with Rpn11 block | purified human 26S proteasome, Ub4-pepOG fluorescence polarization; proteasome pretreated with epoxomicin | inhibition, % at 20 µM | 1,900 tested, 29% active | AID 602318
MMP-2 inh – counter-screen for RPN11 inhibitors: inhibition of human MMP-2; shares compounds with Rpn11 block; recombinant MMP-2, FRET peptide cleavage fluorescence; inhibition, % at 20 µM; 1,900 tested, 4% active;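 note: human MMP-2 activated beforehand with APMA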
Target sequence (P08253 whole entry, looked up): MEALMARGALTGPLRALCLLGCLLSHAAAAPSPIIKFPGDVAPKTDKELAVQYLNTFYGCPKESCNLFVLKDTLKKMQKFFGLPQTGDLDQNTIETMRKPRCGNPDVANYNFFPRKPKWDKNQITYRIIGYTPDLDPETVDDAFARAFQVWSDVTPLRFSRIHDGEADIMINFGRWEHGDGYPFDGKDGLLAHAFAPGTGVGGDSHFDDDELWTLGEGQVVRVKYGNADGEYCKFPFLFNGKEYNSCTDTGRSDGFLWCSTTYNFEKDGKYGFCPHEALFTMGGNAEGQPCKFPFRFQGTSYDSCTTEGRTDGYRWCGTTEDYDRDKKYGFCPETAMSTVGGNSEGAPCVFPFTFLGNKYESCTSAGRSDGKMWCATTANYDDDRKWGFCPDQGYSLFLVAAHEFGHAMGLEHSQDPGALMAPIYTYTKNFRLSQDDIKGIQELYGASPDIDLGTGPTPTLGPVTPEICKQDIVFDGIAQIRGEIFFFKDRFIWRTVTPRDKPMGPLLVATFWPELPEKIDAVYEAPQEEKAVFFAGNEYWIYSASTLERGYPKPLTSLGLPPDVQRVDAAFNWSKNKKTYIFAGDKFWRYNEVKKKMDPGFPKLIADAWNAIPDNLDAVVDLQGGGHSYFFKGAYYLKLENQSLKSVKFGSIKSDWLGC
Thrombin inh – blocks bovine thrombin, flagging nonselective RPN11 hits | shares compounds with Rpn11 block | bovine thrombin cleavage of Ub4-pepOG, fluorescence polarization | inhibition, % at 20 µM | 1,900 tested, 13% active;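 active = mean inhibition at least 40% at 20 µM, or signal 3 deviations below plate average, so some actives read negative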;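 note: plate controls were thrombin with DMSO for no effect and buffer wells lacking thrombin for full effect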
* marks the source's active call; other numbers are inactive results; x = not tested or not shown. Cut-off read from the data, not from the text of the source, unless noted: active = inhibition above about 40%; inactive = the rest.

SMILES	CSN inh	TPT1 inh	IDE inh	Rpn11 block	IDE cell activ	HNF4A DNA FP	Rpn11 confirm	MMP-2 inh	Thrombin inh
O=C(Nc1cccnc1)c1cccc(-c2cc3ccccc3oc2=O)c1	25	-1	-2	134*	-2	9	115*	14	15
COc1ccc(C(=O)NCCSc2ccccc2)cc1OC	-5	-3	3	3	3	2	x	x	x
COc1ccc(CNC(=O)Nc2nc(C(N)CCc3ccccc3)cs2)cc1 (stereo not given)	1	x	x	-4	x	4	x	x	x
CCc1cccc(NC(=O)CCc2nc3sc4c(c3c(=O)[nH]2)CCCC4)c1	9	14	7	47*	-5	7	37	-27	45*
COc1ccccc1NC(=O)CCc1nc2sc3c(c2c(=O)[nH]1)CCCC3	18	21	3	44*	-3	14	67*	-27	27
C[C@@H]1CN([C@H](C)CO)C(=O)CCCn2nncc2CO[C@H]1CN(C)Cc1cccc(C(=O)O)c1	-3	x	x	0	x	2	x	x	x
FC(F)Sc1ccc(NC(=S)NC2CCC(NC(=S)Nc3ccc(SC(F)F)cc3)CC2)cc1 (stereo not given)	7	-5	-1	143*	4	22	9	21	-1
O=C(COC(=O)c1cccnc1Cl)NC1CCCc2ccccc21 (stereo not given)	0	x	-5	-7	4	2	x	x	x
O=C(NN=C1c2ccccc2-c2ccccc21)c1ccccn1	-3	0	0	94*	0	1	60*	-28	-14
CCOC(=O)c1c(C)[nH]c(C(=O)OCC(=O)N(CC(C)C)c2c(N)n(Cc3ccccc3)c(=O)[nH]c2=O)c1C	12	15	2	60*	-2	18	104*	-1	69*
Cc1nc2c(sc3nc(N4CCOCC4)c4c(c32)CC(C)(C)OC4)c(-c2ccc(Cl)cc2)c1C(=O)O	5	17	7	57*	5	15	10	-30	1
COc1ccc(NC(=O)CN(C)C(=O)CN2C(=O)C3CCCCC3C2=O)cc1 (stereo not given)	0	0	2	-5	4	1	x	x	x
CCCCN(C(=O)c1ccc(NC2CC2)c([N+](=O)[O-])c1)c1c(N)n(CCCC)c(=O)[nH]c1=O	-3	x	x	-9	5	5	x	x	x
COc1cc(/C=C2\SC(=O)N(c3ccc(O)cc3)C2=O)cc(OC)c1OC	-2	-4	1	2	4	0	x	x	x
CC1CCN(S(=O)(=O)c2ccc(S(=O)(=O)N3CCCC3)cc2)CC1	0	0	7	3	0	-2	x	x	x
CN(C)/N=C/c1ccc(P(c2ccc(/C=N/N(C)C)o2)c2ccc(/C=N/N(C)C)o2)o1	1	-6	-6	-3	x	-4	x	x	x
Cc1ccc(C)c(OCCC(=O)Nc2ccc3c(c2)OCO3)c1	-7	x	-7	3	4	-1	x	x	x
O=C(CN1CCCC1)Nc1nc(-c2ccc(Cl)cc2)cs1	0	x	x	8	x	-7	x	x	x
N#Cc1ccccc1OCC(=O)Nc1c(C(=O)C2CC2)oc2ccccc12	-1	-4	-4	128*	8	17	5	-19	-6
CCc1ccc(OCC(=O)NNC(=O)CSc2ncnc3sc(C)c(C)c23)cc1	18	-1	-4	60*	-5	-10	-12	-31	-24
O=C(N/N=C/c1cc(Cl)cc([N+](=O)[O-])c1O)c1ccc2c(c1)OCO2	-1	3	6	4	2	-1	x	x	x
CCCCCCCC(=O)Nc1ccc(C(=O)N/N=C/c2cccc([N+](=O)[O-])c2)cc1	4	-7	2	38*	1	-7	3	-34	-11
CCN1C(=C(C#N)C#N)C=Cc2cc(C)ccc21	-5	-2	3	14	5	31	x	x	x
CN(CC(=O)Nc1ccc(Cl)cc1)C(=O)CNC(=O)Cc1cccc2ccccc12	3	x	-2	-4	4	-4	x	x	x
O=C(CSc1nnc(SCc2ccc(Cl)cc2)s1)N/N=C/c1c[nH]c2ccccc12	35	-1	-4	125*	3	112*	68*	20	-3
SMILES	CSN inh	TPT1 inh	IDE inh	Rpn11 block	IDE cell activ	HNF4A DNA FP	Rpn11 confirm	MMP-2 inh	Thrombin inh
CCN1CCN(c2ccc(S(=O)(=O)N3CCCCC3)cc2NC(=O)CC(C)c2ccccc2)CC1 (stereo not given)	2	-3	-1	2	6	2	x	x	x
CC(=O)C[C@H](O)CC(=O)[C@H]1OC(=O)CC/C=C\Cc2ccccc21	-2	x	5	-3	3	-2	x	x	x
COc1ccc(O)c(/C=N/NC(=O)c2ccc(OCc3cccc(Br)c3)cc2)c1	12	0	10	54*	6	44*	56*	4	-11
O=C(N/N=C/c1ccc2c(c1)OCO2)c1sc2cc(Cl)ccc2c1Cl	0	1	4	105*	5	4	3	-31	-1
COc1cc(/C=N/NC(=O)c2cc3ccccc3cc2O)ccc1OCCN1CCCCC1	6	19	2	64*	2	13	27	-5	-3
COCCCNC(=O)CSc1ccsc1[N+](=O)[O-]	1	-1	-1	-9	3	-3	x	x	x
Oc1nc(Nc2ccc(Cl)cc2Cl)sc1/C=C1\C=Nc2ccccc21	9	11	12	56*	0	12	60*	22	45*
COc1ccc2c(c1)c1ccccc1n2C	-1	0	5	-6	4	-1	x	x	x
COC(=O)c1sccc1NC(=O)c1cc(OC)cc(OC)c1	19	3	4	11	1	-1	x	x	x
Cc1sc2nc(CSc3ccc([N+](=O)[O-])c(C(F)(F)F)c3)[nH]c(=O)c2c1C	8	22	1	41*	9	21	20	-40	-13
Clc1ccc(OCCSCc2nc3ccccc3[nH]2)cc1	11	16	2	44*	-1	27	26	-9	15
CCOc1ccccc1/C=N/NC(=O)c1c(C)nc2ccc(Br)cn12	-3	-1	9	-7	-2	2	x	x	x
COc1cc(/C=C2/SC(=Nc3ccc(O)cc3)NC2=O)cc(OC)c1O	4	13	58*	59*	-113	5	1	-24	7
